Results collected from several papers.
Each line is one published result; the experiments were not run side by side.
Target: Beta-2 adrenergic receptor (ADRB2, Homo sapiens, UniProt P07550)
Tested at: 10 µM

With `Oc1cccc(Nc2nc(-c3ccc(F)cc3F)cs2)c1` the inhibition was 4% (cell-free assay).
`O=C(Nc1ccc(S(=O)(=O)N2CCC(Cl)CC2)cc1)c1ccc([N+](=O)[O-])o1` gave an inhibition of 17% (ligand displacement, radioligand).
`CC(=O)N1CCC(c2ccc(C(=O)NC3=NCCN3)cc2C(F)(F)F)CC1` gave an inhibition of -14.2% (ligand displacement).
With `CCCNc1nc2ccccc2n1Cc1ccc(Cl)cc1` the inhibition was -10.2% (ligand displacement).
The inhibition of `O=C1N=C(N2CCCCN2)S/C1=C\c1ccc(F)cc1O` is reported as less than 10% (ligand displacement, radioligand).
With `O=C(c1ccc(F)cc1)N(Cc1ccccc1)C1CCCCC1` the inhibition was 7% (cell-free assay).
`N#Cc1cc(Cn2c(N3CCCC3)nc3ccccc32)ccc1F` has an inhibition of 0% (ligand displacement).
For `Ic1cccc2cnccc12`, the inhibition was 0% (ligand displacement, radioligand).
With `CN1CCN(c2ccnc(NCCc3ccccc3)n2)CC1` the inhibition was -3.49% (ligand displacement).
`CCN(CC)c1ccc(C2Nc3ccc(C(=O)c4ccccc4)cc3NC3=C2C(=O)CC(C)(C)C3)cc1` (stereo not shown) has an inhibition of 1% (ligand displacement, radioligand).
